Source: ChEMBL document CHEMBL4382285, “Discovery of Novel Retigabine Derivatives as Potent KCNQ4 and KCNQ5 Channel Agonists with Improved Specificity” (ACS Med Chem Lett, 2019)
The source made the active and inactive calls. The rule behind the calls is not given here.

Assays:
Assay type in all cases: cell-based
[1] = target: T1, Potassium voltage-gated channel subfamily KQT member 4 (Homo sapiens) (UniProt P56696); experiment: Activity at human KCNQ4 expressed in CHOK1 cells assessed as ratio of amplitude of outward current in presence of test compound to amplitude of outward current in absence of test compound at 10 uM at -10 mV by whole cell patch clamp assay
T1 sequence (whole entry): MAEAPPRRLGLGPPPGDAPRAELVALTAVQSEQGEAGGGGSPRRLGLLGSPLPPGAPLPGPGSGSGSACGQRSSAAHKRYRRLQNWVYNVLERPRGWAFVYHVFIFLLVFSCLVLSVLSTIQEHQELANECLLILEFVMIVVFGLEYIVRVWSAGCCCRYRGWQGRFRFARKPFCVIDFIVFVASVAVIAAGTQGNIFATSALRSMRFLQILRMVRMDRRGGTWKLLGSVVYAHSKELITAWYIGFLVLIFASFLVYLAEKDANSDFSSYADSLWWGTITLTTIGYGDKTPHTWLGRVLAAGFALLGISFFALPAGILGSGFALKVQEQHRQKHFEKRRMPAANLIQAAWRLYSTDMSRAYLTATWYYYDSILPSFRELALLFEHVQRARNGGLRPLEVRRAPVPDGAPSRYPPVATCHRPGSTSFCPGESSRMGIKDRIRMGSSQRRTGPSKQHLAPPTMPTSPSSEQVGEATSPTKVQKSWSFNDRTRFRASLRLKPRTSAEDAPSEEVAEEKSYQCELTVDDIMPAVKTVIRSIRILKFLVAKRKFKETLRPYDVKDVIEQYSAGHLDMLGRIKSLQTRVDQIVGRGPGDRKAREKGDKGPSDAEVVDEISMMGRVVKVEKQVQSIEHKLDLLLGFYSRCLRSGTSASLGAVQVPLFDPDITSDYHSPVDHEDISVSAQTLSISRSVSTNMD
In short: (§1)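 CHO-K1 cells expressing the channel, whole-cell voltage clamp, compound at 10 μM. Read-out is the outward current ratio I/I0 with and without compound, taken at −10 mV. I/I0 > 1 counts as activation and < 1 as inhibition. More than four cells per compound.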

[2] = target: T2, Potassium voltage-gated channel subfamily KQT member 5 (Homo sapiens, UniProt Q9NR82); experiment: Activity at human KCNQ5 expressed in CHOK1 cells assessed as ratio of amplitude of outward current in presence of test compound to amplitude of outward current in absence of test compound at 10 uM at -10 mV by whole cell patch clamp assay; in short: as §1
[3] = target: T3, Potassium voltage-gated channel subfamily KQT member 3 (Rattus norvegicus) (UniProt O88944); experiment: Activity at rat KCNQ3 expressed in CHOK1 cells assessed as ratio of amplitude of outward current in presence of test compound to amplitude of outward current in absence of test compound at 10 uM at -10 mV by whole cell patch clamp assay
T3 sequence (whole entry): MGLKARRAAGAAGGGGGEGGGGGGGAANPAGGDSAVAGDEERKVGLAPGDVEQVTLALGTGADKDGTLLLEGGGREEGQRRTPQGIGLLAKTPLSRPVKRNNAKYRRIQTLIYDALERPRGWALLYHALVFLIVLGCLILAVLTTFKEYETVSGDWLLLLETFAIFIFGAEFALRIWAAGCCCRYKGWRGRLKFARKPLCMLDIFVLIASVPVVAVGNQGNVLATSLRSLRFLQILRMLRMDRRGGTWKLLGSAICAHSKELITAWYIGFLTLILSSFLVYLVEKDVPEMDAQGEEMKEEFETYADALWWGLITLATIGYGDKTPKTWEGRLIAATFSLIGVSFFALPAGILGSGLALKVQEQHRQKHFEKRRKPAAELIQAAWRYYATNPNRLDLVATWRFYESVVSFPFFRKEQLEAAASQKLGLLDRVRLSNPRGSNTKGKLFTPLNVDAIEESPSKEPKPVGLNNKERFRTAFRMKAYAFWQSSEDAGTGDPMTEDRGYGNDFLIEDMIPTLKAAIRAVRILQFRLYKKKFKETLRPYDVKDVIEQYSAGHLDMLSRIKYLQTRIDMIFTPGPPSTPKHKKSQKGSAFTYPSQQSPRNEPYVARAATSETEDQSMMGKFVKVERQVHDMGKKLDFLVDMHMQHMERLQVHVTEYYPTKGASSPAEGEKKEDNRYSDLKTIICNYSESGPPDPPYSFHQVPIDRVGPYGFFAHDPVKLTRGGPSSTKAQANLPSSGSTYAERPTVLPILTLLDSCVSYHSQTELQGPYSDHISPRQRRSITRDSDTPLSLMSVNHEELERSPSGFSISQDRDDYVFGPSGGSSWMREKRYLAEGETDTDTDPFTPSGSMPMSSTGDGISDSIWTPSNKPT
In short: (§2)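 CHO-K1 cells individually transfected with a single KCNQ subtype; whole-cell voltage clamp. Held at −80 mV, stepped from −90 to +60 mV in 10 mV increments (1500 ms), then to −120 mV for 500 ms. Outward current at −10 or +60 mV measured before (I0) and after (I) 10 μM compound; I/I0 >1 counts as activation. More than four cells per compound.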

[4] = target: Potassium voltage-gated channel subfamily KQT member 2 (Rattus norvegicus) (UniProt O88943); experiment: Activity at rat KCNQ2 expressed in CHOK1 cells assessed as ratio of amplitude of outward current in presence of test compound to amplitude of outward current in absence of test compound at 10 uM at +60 mV by whole cell patch clamp assay; in short: as §2
[5] = target: T3, Potassium voltage-gated channel subfamily KQT member 3 (Rattus norvegicus); experiment: Activity at rat KCNQ3 expressed in CHOK1 cells assessed as ratio of amplitude of outward current in presence of test compound to amplitude of outward current in absence of test compound at 10 uM at +60 mV by whole cell patch clamp assay; in short: as §2
[6] = target: T1, Potassium voltage-gated channel subfamily KQT member 4 (Homo sapiens); experiment: Activity at human KCNQ4 expressed in CHOK1 cells assessed as ratio of amplitude of outward current in presence of test compound to amplitude of outward current in absence of test compound at 10 uM at +60 mV by whole cell patch clamp assay; in short: as §2
[7] = target: T2, Potassium voltage-gated channel subfamily KQT member 5; experiment: Activity at human KCNQ5 expressed in CHOK1 cells assessed as ratio of amplitude of outward current in presence of test compound to amplitude of outward current in absence of test compound at 10 uM at +60 mV by whole cell patch clamp assay; in short: as §2
[8] = target: T1, Potassium voltage-gated channel subfamily KQT member 4 (Homo sapiens); experiment: Effect on voltage-dependent activation of human KCNQ4 expressed in CHOK1 cells assessed as negative shift in current activation curve at 10 uM by whole cell patch clamp assay

T2 sequence (Q9NR82 whole entry): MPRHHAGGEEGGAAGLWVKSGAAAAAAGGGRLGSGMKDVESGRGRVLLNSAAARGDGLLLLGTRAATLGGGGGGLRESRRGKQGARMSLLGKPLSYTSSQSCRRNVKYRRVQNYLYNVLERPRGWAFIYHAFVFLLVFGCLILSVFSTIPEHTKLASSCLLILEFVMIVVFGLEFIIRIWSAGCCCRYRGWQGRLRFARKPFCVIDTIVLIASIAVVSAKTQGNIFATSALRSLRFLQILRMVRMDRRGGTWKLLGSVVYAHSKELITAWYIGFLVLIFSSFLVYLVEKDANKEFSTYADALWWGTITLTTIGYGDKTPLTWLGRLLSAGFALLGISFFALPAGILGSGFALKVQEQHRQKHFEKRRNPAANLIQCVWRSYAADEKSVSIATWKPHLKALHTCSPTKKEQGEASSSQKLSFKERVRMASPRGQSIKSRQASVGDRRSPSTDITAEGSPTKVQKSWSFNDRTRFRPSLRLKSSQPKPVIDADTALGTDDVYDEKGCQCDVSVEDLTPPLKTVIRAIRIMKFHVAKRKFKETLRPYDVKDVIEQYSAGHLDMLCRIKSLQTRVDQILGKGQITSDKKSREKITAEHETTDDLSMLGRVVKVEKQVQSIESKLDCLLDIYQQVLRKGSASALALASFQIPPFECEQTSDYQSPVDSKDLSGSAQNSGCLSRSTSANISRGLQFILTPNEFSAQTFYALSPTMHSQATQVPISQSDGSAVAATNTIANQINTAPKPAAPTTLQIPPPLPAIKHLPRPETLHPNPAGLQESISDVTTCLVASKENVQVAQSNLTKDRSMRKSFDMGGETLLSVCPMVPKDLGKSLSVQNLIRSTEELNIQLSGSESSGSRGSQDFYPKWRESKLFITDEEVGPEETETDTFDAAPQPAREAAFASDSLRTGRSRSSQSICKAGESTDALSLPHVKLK
Chain of Potassium voltage-gated channel subfamily KQT member 2 (Rattus norvegicus) (O88943 whole entry): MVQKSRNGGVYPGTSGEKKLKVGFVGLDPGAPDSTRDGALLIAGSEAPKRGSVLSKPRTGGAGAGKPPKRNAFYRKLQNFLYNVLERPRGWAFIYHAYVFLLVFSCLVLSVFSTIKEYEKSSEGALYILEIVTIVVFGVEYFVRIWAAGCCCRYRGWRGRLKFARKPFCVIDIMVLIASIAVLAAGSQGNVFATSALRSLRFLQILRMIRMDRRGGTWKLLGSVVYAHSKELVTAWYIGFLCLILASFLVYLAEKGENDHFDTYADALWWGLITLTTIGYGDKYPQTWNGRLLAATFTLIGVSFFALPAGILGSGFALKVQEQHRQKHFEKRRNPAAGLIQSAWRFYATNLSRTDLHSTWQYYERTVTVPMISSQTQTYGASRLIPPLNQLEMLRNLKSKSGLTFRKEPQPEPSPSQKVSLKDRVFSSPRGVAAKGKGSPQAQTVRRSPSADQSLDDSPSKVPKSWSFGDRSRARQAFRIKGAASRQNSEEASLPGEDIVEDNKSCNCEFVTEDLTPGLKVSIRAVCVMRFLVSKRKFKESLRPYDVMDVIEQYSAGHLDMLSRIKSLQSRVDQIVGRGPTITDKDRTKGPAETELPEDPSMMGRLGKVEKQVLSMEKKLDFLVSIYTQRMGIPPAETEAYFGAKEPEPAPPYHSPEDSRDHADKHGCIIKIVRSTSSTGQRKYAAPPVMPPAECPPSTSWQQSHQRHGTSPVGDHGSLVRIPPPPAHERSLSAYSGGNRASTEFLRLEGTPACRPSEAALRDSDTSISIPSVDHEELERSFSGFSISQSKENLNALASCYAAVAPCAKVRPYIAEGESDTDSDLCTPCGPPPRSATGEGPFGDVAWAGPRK

`C#CCN(Cc1ccc(F)cc1)c1ccc(NC(=O)OCC)c(NC(=O)OCC)c1` was tested. Which Ratio [1] did it give?
Its Ratio is 5.68.

And the Ratio [2]?
The Ratio was 3.2.

What about the Ratio [3] of the same molecule?
The Ratio was 1.6.

What about the Ratio [4] of the same molecule?
Its Ratio is 0.8.

And the Ratio [5]?
Its Ratio is 1.7.

And the Ratio [6]?
Its Ratio is 6.6.

What about the Ratio [7] of the same molecule?
Its Ratio is 4.8.

What about the Activity [8] of the same molecule?
Its Activity is “inactive”.
